Source: the EternaBench riboswitch data

System: MS2 coat protein
Assay: apparent Kd, MS2 coat protein; higher = weaker binding; RNA-MaP array; FMN 200 µM where present
Summary of the method: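 The apparent Kd comes from binding curves fitted cluster by cluster, filtered, and summarised as a median. Those curves followed SNAP-549-labelled MS2 coat protein from 0.7 or 1.5 nM, doubling to 3 µM, on Illumina sequencing-chip clusters where stalled E. coli RNA polymerase had transcribed the designs, without and then with constant ligand. The buffer was 100 mM Tris-HCl pH 7.5, 80 mM KCl, 4 mM MgCl2, BSA, DTT, yeast tRNA and Tween-20, and green signal was normalised to red-channel RNA signal and control-cluster median Fmax.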

[1] = designed as: OFF switch for flavin mononucleotide, no ligand
[2] = ligand present: flavin mononucleotide, designed as: OFF switch for flavin mononucleotide
[3] = designed as: ON switch for flavin mononucleotide, no ligand
[4] = ligand present: flavin mononucleotide, designed as: ON switch for flavin mononucleotide

Sequence	apparent Kd [1] [µM]	apparent Kd [2] [µM]	apparent Kd [3] [µM]	apparent Kd [4] [µM]
GGUACUCAAAGAGUACCAAUACGAACAUGAGGAUCACCCAUGUAGGAUAUGCUCAAAACGGAGUAGCAGAAGGACAUGUGCCUA	0.0126	0.0322	–	–
AGGUCAACCACAGGAUAUGGCUAGCAUAGCUAGCCAGAAGGGUGGUCGUAUCCAUGUAAAUACAUGAGGAUCACCCAUGUAUCC	–	–	0.283	0.0791
AGUGUGUGGCAGGAUAUGCUGUUGAUUGGUGAAGCAGAAGGGUCUACAUGAGGAUCACCCAUGUAAGCGGUUGA	0.0531	0.225	–	–
GUGCACACUCGAGGAUAUCGGAGUUUUCUUCUUCGAGAAGGCGAUUCGUGCCGUGUUAUUUUGGACAUGAGGAUCACCCAUGUG	–	–	0.0934	0.0345
GCCAUCACAUGAGGAUAUGCUCGGGUUUCCCGAGCAGAAGGCAUGUCAUAAGACAUGAGGAUCACCCAUGUAGGUAAGAUGGCA	–	–	0.292	0.0136
UUGAAGUCAUCAGGAUAUAGUAUUAAAGACAUUUAUUUUUUCAUACAUGAGGAUCACCCAUGUCGCUAGAAGGGAUUAUAGAUU	0.0518	0.0492	–	–
AAGAAACAUGAGGAUCACCCAUGUAAGAUAAACACAGGAUAUGCGAAAAGAAACAAAGAAGCAGAAGGGUGAAGAA	–	–	0.0683	0.0197
AGGUGUAGAGGAUAUCUCUUCUCUCACAUGAGGAUCACCCAUGUUCUAAAGUCCAAGGAGAGAGAAGGCUACACCA	0.0198	0.0156	–	–
UGCGCUCGGGUGAGGAUAUUAGGACUACAAUUGUAUGAGAAGGCACAUGAGGAUCACCCAUGUGGGUGAGCGCC	0.922	0.42	–	–
GGGUACAUCGGAGGAUAUCAUGUAAAUACAUGAGGAUCACCCAUGUCGAUGGAGACAUCGGAGAUGGAGAAGGCCGAUGUACCG	–	–	0.538	0.102
UCUUUACAUGAGGAUCACCCAUGUGAGGAUAUGGAUUCGCUGGCCGUAGCCAGUGGAUCCAGAAGGCGCAUGAU	0.0267	0.048	–	–
GGAUUGAAUGAGGAUAUCGUAUCGGGUACGAUGCGAGAAGGCAUGACAUGAGGAUCACCCAUGUAGUGUGGGUU	0.415	0.685	–	–
GUCCUACAUGAGGAUCACCCAUGUCAGGAUAUGUAGCGUCCGGGCGAUAAGGCUCGGAGCAGAAGGGACAGGUG	0.0142	0.0162	–	–
GGAUCUUGGGUCAGGAUAUGCUGAUAUUUUUGUCAGCAGAAGGGACAUGAGGAUCACCCAUGUGCUUGGUUUUG	0.0112	0.0218	–	–
GAGAAGUCAGGAUAUGCUGCUCGUCACUUGCGUGAUGAGUAGCAGAAGGGACAUGAGGAUCACCCAUGUAAAGG	0.136	0.315	–	–
UGGUACUAGGGAGGAUAUGGGAAGAUACAUGAGGAUCACCCAUGUUUAAGAAUGCCGAGAGGCAACUAGAAGGCCCUAGUCCCU	–	–	0.317	0.0191
CGUGCGUCGACAGGAUAUACAGAUUGGCUCCGGUACAUGAGGAUCACCCAUGUAGAAGGGUCACGCACAGUUAGUUCGUUAUUA	0.00852	0.0379	–	–
CAUCCACAUGAGGAUCACCCAUGUCAGGAUAUCGCGCGCGCGUUUUCGGUCUUUCGCGCGAGAAGGGACGACUG	0.0154	0.0163	–	–
CAAUUGGCACAGAAGGGUGACAUGAGGAUCACCCAUGUAGCGUGGCACUCAGGAGGAACCACGCCACAGGAUAUGUGCGGGCAC	–	–	0.065	0.0766
CAGAAGUCAGGAUAUCCAUGGCGGCACUUGCGUGGUGGCGUGGAGAAGGGACAUGAGGAUCACCCAUGUAAAGU	0.0587	0.0617	–	–
UAGAUGGGAGGAUAUGCGUAGAUACGGAUUCGUGUAGUGCUACAUGAGGAUCACCCAUGUAGAAGGCCCGUCUU	0.0152	0.0183	–	–
GCCUUACCGGUCAGGAUAUACAUUUGUUACUCCUUGUAGAAGGGACAUGAGGAUCACCCAUGUACAUUACAUUC	0.0194	0.0204	–	–
GCAUGCAAGUAGAAGGACAGAUAUUUUGAUACUGUAGGAUAUGCAGAAUCAUAUCCACAUGAUAACAUGAGGAUCACCCAUGUA	0.0116	0.01	–	–
AGCUGUGGCCGAGGAUAUCUGUCUCAUAAAACCGAAAUAUAAUCGGACAUGAGGAUCACCCAUGUAGAGAAGGCGGUCUCAGCA	0.0213	0.0837	–	–
GCGUAAUAGGUGUAGCUAGUCGUUCAAGAAGGGUGAAGAACAUGAGGAUCACCCAUGUGGUCUAUACAGGAUAUUGAUAUACGC	–	–	–	0.0666
UGCCUUAGAGGAUAUACAUUGAAUUUGAUUCAUGUAAAACUACAUGAGGAUCACCCAUGUAGAAGGCUAGGGCU	0.0191	0.0371	–	–
AGGUAAGAGUUAAUUGUGACGGUGAGAAGGCAAAAGGUUGUGAUUAACAUGAGGAUCACCCAUGUUGAGGAUAUCACCACCUUC	0.00695	0.00881	–	–
GGUUACACAGGAUAUACAUGAGGAUCACCCAUGUCGAGCCGACCCGGAUGCACCUAAAGUAGAAGGGUGAGCUG	0.0218	0.0227	–	–

Sequence	apparent Kd [1] [µM]	apparent Kd [2] [µM]	apparent Kd [3] [µM]	apparent Kd [4] [µM]
UGUCAUUUACAGAAGGGUAGUUGGGUUAUACAUGAGGAUCACCCAUGUUAUACAGGAUAUGUGUAAAGUUAUUAUUAAAGUACA	0.0301	0.036	–	–
AGUUAAUAUCGAGGAUAUGUCUAGACACAUGAGGAUCACCCAUGUAUGUGUAUAGAAGGCGAAAUUAAAAGCAUGUUACAUGCA	–	–	0.0311	0.0195
GCUGUCGCAUGAGGAUAUGGUCAGCUUUGCUGACCAGAAGGCAUGUCAAUAGACAUGAGGAUCACCCAUGUAGUAAGGGCGGCU	–	–	0.466	0.0488
UGUAUGGACAGAGGAUAUACCGAUAGGAUCUACUAUCGAAUAAUCCUCACAUGAGGAUCACCCAUGUAGAAGGCUGUCCAUACU	0.0212	0.142	–	–
UAAUGUGACAUGAGGAUCACCCAUGUAGACAUGGGAAGGUCGUAGGAUAUGCUGAUGAUUUUUUUGCAGAAGGACGUCAAGGAG	–	–	0.268	0.138
UGUUGUAUUACAGGAUAUCUAUGUUUUUUAUUUAGAGAAGGGUAUUCACAUGAGGAUCACCCAUGUAUAUACGAGGAAGUUGUG	–	–	0.049	0.049
UGCAUUACUUAGAAGGGAUAUAUAUAAUUUUAAUCAGGAUAUAGAUACAAUACAACAUGAGGACAUGAGGAUCACCCAUGUAUU	–	–	0.0199	0.014
GAAGAGACAGGAUAUACAUGAGGAUCACCCAUGUGAGGAUGUUGGAGGCGGAGGAGGUGUAGAAGGGUCAAAGA	0.0312	0.0287	–	–
UUCAUCGAUGAAGGAUAUCUAUGUCCAACAUGAGGAUCACCCAUGUUGAGGAUUACCUAUGUGUAGGAGAAGGUCAAUAUAACU	–	–	0.00702	0.00628
GCCACGUCAGGAUAUCUGAUGUCUAACUUCGGUUAGACAUCAGAGAAGGGACAUGAGGAUCACCCAUGUGGCAA	0.264	0.177	–	–
GCGUUGAACGAGAAGGCCAAUACAUGAGGAUCACCCAUGUUGUGAUGUUUUGGAGGAUAUCGAUCGUCGUCUCAUGAGCAACGC	0.00747	0.0102	–	–
GCCUACUGGCGAGGAUAUUCUGUGCGGUUCCGGCUCGUGUCUGUUACAUGAGGAUCACCCAUGUGGGAGAAGGUGUCUGUGGCC	0.00753	0.00741	–	–
CUAUAUAAUACCUCAUGUACAUGAGGAUCACCCAUGUUAACUUAGGAUAUAUUUAUAUUAAUAAAGUAGAAGGAAGUACUAUUU	0.0233	0.0194	–	–
CCAUCAGCGGGCGUAUCGGUUGGACAUGAGGAUCACCCAUGUAGAAGGACAGGUGUAUUUCGGCUGUAGGAUAUACAUUUGGUG	0.026	0.0799	–	–
CAUGUCCUCACAGGAUAUGCACCACUUUGUGGUGCAGAAGGGUGGAUACAUGAGGAUCACCCAUGUGGACAUGAUAUAUUUAAG	–	–	0.708	0.0584
GCCAUCGCAUGAGGAUAUGCUCGGGUUUCCCGAGCAGAAGGCAUGUCAAAAGACAUGAGGAUCACCCAUGUAGUUAAGAUGGCA	–	–	0.122	0.00811
UUUUAGACAGGAUAUACAUUUUUUUAUUUAUUUAUAAUAUUACAUGAGGAUCACCCAUGUAGAAGGGUCAUUUU	0.0393	0.0312	–	–
AGCCAACAUGAGGAUCACCCAUGUCUACAGGAUUAAGGAUAUGGGCAGGGCUUCCCUGCACUAGAAGGUGAUCGAA	–	–	0.153	0.214
ACAUGAGGAUCACCCAUGUGAACAUAGGAUAUUGGUGAUCAGGCGUGUUAUACAGGAUAGGUCUGCGAGAAGGGUGCACGUUGC	–	–	0.54	0.146
CUCAGCUCGUGAGGAUAUACAACACUGCUUCGGCAGUGUAUUAAGAUCACAUGAGGAUCACCCAUGUAGAAGGCACGAGCUGAU	0.0143	0.246	–	–
GCCAUCGCAUGAGGAUAUGCUCCCGUUUCGGGAGCAGAAGGCAUGUCAUAAGACAUGAGGAUCACCCAUGUGGUAAAGAUGGCA	–	–	0.237	0.0103
CAGUACUGAGGAUAUACAUGAGGAUCACCCAUGUGGUCCAGCUAGGAAACUAGCACGUGUAGAAGGCAGUACUG	0.0361	0.0565	–	–
CCGUGGCAAGGAUAUACGUAGGAGAGGAAGGCAAGAGAAGGACAUGAGGAUCACCCAUGUAGAAGGUGCAGAUC	0.0565	0.0565	–	–
AAAUUAAGAAGAGGAUAUUGACAUGAGGAUCACCCAUGUAUUUGGGAGUGUUUACUGAAUUCUUACGAGAAGGCUUACGAAAUU	0.221	0.212	–	–
UUCAGCUCGUCAGGAUAUACGUCACUGCGUCAGCAGUGUGGUAAGAUCACAUGAGGAUCACCCAUGUAGAAGGGACGAGCUGAU	0.0137	0.235	–	–
AUCCGGCGUGUAGGAUAUGGAAAAGAAAAGGAUCCAGAAGGACAUGAGGAUCACCCAUGUACAUGUAAACAGUCAUCACCGGAA	0.0362	0.0589	–	–
AGAGAUACGCUCGUCGGACACCGACAUGAGGAUCACCCAUGUAGAAGGCGAUGCGCAACUCGCAUUGAGGAUAUAUAAUGCAGC	0.006	0.00574	–	–
